pIC50: −log10 of the molar value.

This assay addresses T1, Type-1 angiotensin II receptor (Oryctolagus cuniculus, UniProt P34976).
T1 sequence (P34976 whole entry): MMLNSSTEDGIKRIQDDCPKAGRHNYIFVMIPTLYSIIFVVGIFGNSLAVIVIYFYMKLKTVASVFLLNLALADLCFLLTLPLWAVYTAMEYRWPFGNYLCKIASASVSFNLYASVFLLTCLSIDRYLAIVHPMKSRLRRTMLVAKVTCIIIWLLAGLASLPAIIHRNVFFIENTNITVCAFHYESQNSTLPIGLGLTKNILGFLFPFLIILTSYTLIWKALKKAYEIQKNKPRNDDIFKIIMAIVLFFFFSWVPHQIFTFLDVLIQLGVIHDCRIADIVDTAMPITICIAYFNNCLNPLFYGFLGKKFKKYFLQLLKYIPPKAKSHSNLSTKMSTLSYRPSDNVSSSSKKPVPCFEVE
The assay can be described thus: Displacement of [125I]-Sar1-Ile8-A II at the rabbit aorta angiotensin II receptor, type 1. The class given is tissue-based. The method in brief: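 Rabbit aorta membranes in 50 mM Tris-HCl pH 7.4, 5 mM MgCl2, 0.2 mg/mL bacitracin; 0.2% BSA only in original version. Nonspecific binding with 1 μM unlabeled Sar1Ile8-AII. Filtration, gamma counting. Duplicate tubes, five concentrations; IC50 from nonlinear regression of displacement curves, sometimes averaged over separate assays.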
(In general: In a radioligand displacement assay an active substance lowers the binding of a labelled ligand.)
Turning to `CCCCc1nnc(Sc2ccccc2)n1Cc1ccc(-c2ccccc2-c2nn[nH]n2)cc1`, the negative logarithm of the IC50 (pIC50) (as a rule, the IC50 on a negative log10 scale, so that one unit is a factor of ten) is 7.00.
Next, `CCCCc1nnc(-c2ccncc2)n1Cc1ccc(NC(=O)c2ccccc2C(=O)O)cc1`: 5.85; `CCCc1nnc(SCc2ccccc2)n1Cc1ccc(NC(=O)c2ccccc2C(=O)O)cc1`: 6.92; `CCCCc1nc(Cl)c(CC(=O)OC)n1Cc1ccc(NC(=O)c2ccccc2C(=O)O)cc1`: 6.38.
In the case of `CCCCc1nnc([S+]([O-])Cc2ccc(OC)cc2)n1Cc1ccc(-c2ccccc2-c2nnn[nH]2)cc1` (configuration not stated), the pIC50 was 7.30.
On to `CCCCc1nnc(SCCc2ccccc2)n1Cc1ccc(NC(=O)c2ccccc2C(=O)O)cc1`, for which the negative-log IC50 (pIC50) was 7.15.
Molecule `CCCCc1nnc(SC(CC)C(=O)OC)n1Cc1ccc(NC(=O)c2ccccc2C(=O)O)cc1` (configuration not stated) showed a pIC50 of 6.52.
As for `CCCCc1nn2c(-c3ccccc3)cnc2n1Cc1ccc(-c2ccccc2-c2nn[nH]n2)cc1`, the negative logarithm of the IC50 (pIC50) is 6.66.
The molecule `CCCCc1nnc(SCc2ccccc2C(=O)OC)n1Cc1ccc(NC(=O)c2ccccc2C(=O)O)cc1` had a pIC50 of 7.85.
`CCCCc1nnc(NCc2ccc(Cl)cc2)n1Cc1ccc(-c2ccccc2-c2nn[nH]n2)cc1` showed a pIC50 of 6.85.
For the molecule `CCCCc1nnc(-c2ccco2)n1Cc1ccc(NC(=O)c2ccccc2C(=O)O)cc1`, the pIC50 is 6.00.
Next, `CCCCc1nn2c(C)c(-c3ccccc3)nc2n1Cc1ccc(-c2ccccc2-c2nnn[nH]2)cc1`: 7.89; `CCCCc1nn2cc(C)nc2n1Cc1ccc(-c2ccccc2-c2nnn[nH]2)cc1`: 7.26; `CCCCc1nnc(SCc2ccccc2C(=O)OC)n1Cc1ccc(-c2ccccc2-c2nnn[nH]2)cc1`: 7.05.
Next, `CCCCc1nnc(SCc2cccc(OC)c2)n1Cc1ccc(-c2ccccc2-c2nn[nH]n2)cc1`: 7.03; `CCCSc1nnc(C(F)(F)F)n1Cc1ccc(NC(=O)c2ccccc2C(=O)O)cc1`: 5.68; `CCCCc1nc2ccccc2n1Cc1ccc(-c2ccccc2-c2nn[nH]n2)cc1`: 7.02.
Next, `CCCCc1nnc(SCc2ccccc2Cl)n1Cc1ccc(-c2ccccc2-c2nnn[nH]2)cc1`: 6.96; `CCCSc1nnc(Cc2ccccc2)n1Cc1ccc(NC(=O)c2ccccc2C(=O)O)cc1`: 6.42.
`CCCCc1nnc(SCc2cccc(C(=O)O)c2)n1Cc1ccc(NC(=O)c2ccccc2C(=O)O)cc1`: the pIC50 was 7.82.
`CCCCc1nnc(OCCc2ccccc2)n1Cc1ccc(-c2ccccc2-c2nnn[nH]2)cc1`: the negative-log IC50 (pIC50) was 7.20.
`CCCCc1nn2cc(CC)nc2n1Cc1ccc(-c2ccccc2-c2nn[nH]n2)cc1` showed a negative-log IC50 (pIC50) of 7.26.
Next, `CCSc1nnc(COC)n1Cc1ccc(NC(=O)c2ccccc2C(=O)O)cc1`: 5.28; `CCCCc1nnc(S(C)(=O)=O)n1Cc1ccc(-c2ccccc2-c2nn[nH]n2)cc1`: 6.40.
Molecule `CCCSc1nnc(CSc2ccccc2)n1Cc1ccc(NC(=O)c2ccccc2C(=O)O)cc1` gave a pIC50 of 5.92.
`CCCCc1nnc([S+]([O-])Cc2ccc(OC)cc2)n1Cc1ccc(NC(=O)c2ccccc2-c2nn[nH]n2)cc1` (configuration not stated) gave a pIC50 of 7.55.
`CCCCc1nnc(-c2cccnc2)n1Cc1ccc(NC(=O)c2ccccc2C(=O)O)cc1`: the pIC50 is 5.77.
Next, `CCCCc1nnc(SCc2ccccc2[N+](=O)[O-])n1Cc1ccc(-c2ccccc2-c2nnn[nH]2)cc1`: 6.89; `CCCCc1nnc(SCCc2ccccc2)n1Cc1ccc(-c2ccccc2-c2nnn[nH]2)cc1`: 7.46; `CCCCc1nnc(SCc2ccc(C(F)(F)F)cc2)n1Cc1ccc(NC(=O)c2ccccc2C(=O)O)cc1`: 7.38.
With `CCCc1nnc(SCc2ccc(Cl)cc2)n1Cc1ccc(-c2ccccc2-c2nn[nH]n2)cc1`, the pIC50 was 7.01.
Molecule `CCCCc1nn2c(-c3ccccc3)c(C)nc2n1Cc1ccc(-c2ccccc2-c2nnn[nH]2)cc1` gave a negative logarithm of the IC50 (pIC50) of 6.77.
Regarding `CCCCc1nnc(SCc2ccc(C(=O)O)cc2)n1Cc1ccc(-c2ccccc2-c2nnn[nH]2)cc1`, the pIC50 was 7.62.
On to `CCCCc1nnc(SCC(C)C)n1Cc1ccc(-c2ccccc2-c2nn[nH]n2)cc1`, for which the pIC50 is 7.14.
Regarding `CCCCc1nc(Cl)c(CO)n1Cc1ccc(-c2ccccc2C(=O)O)cc1`, the pIC50 is 6.64.
The molecule `CCCCc1nnc(C(=O)N(C)c2ccccc2)n1Cc1ccc(-c2ccccc2-c2nnn[nH]2)cc1` gave a pIC50 of 6.46.
Next, `CCCCc1nnc(S)n1Cc1ccc(-c2ccccc2C(=O)O)cc1`: 6.07; `CCCCc1nnc([S+]([O-])Cc2ccccc2C(=O)O)n1Cc1ccc(-c2ccccc2-c2nnn[nH]2)cc1` (configuration not stated): 8.00.
The molecule `CCCCc1nnc(SC)n1Cc1ccc(-c2ccccc2-c2nnn[nH]2)cc1` had a pIC50 of 6.51.
Molecule `CCCCc1nnc([S+]([O-])Cc2ccc([N+](=O)[O-])cc2)n1Cc1ccc(-c2ccccc2-c2nnn[nH]2)cc1` (configuration not stated) showed a negative logarithm of the IC50 (pIC50) of 8.05.
`CCCCc1nnc(SCc2ccccc2C#N)n1Cc1ccc(NC(=O)c2ccccc2C(=O)O)cc1` showed a negative-log IC50 (pIC50) of 7.22.
The molecule `CCCCc1nnc(SC(C(=O)O)c2ccccc2)n1Cc1ccc(NC(=O)c2ccccc2C(=O)O)cc1` (configuration not stated) showed a pIC50 of 7.70.
As to `CCSc1nnc(-c2ccccc2)n1Cc1ccc(NC(=O)c2ccccc2C(=O)O)cc1`, the pIC50 was 5.72.
In turn, `CCCCc1nnc(C(=O)NCc2ccccc2)n1Cc1ccc(-c2ccccc2-c2nnn[nH]2)cc1` gave a negative-log IC50 (pIC50) of 7.24.
As to `CCCCc1nnc(SCc2cccc(Cl)c2)n1Cc1ccc(NC(=O)c2ccccc2C(=O)O)cc1`, the pIC50 was 7.59.
Next, `CCSc1nnc(C(F)(F)F)n1Cc1ccc(NC(=O)c2ccccc2C(=O)O)cc1`: 5.32; `CCCCc1nnc(SCc2cccc(C(=O)OC)c2)n1Cc1ccc(NC(=O)c2ccccc2C(=O)O)cc1`: 7.52; `CCCCc1nnc(SCc2cccc(OC)c2)n1Cc1ccc(NC(=O)c2ccccc2C(=O)O)cc1`: 7.68.
In turn, `CCCCc1nn2c(C)c(C)nc2n1Cc1ccc(-c2ccccc2-c2nn[nH]n2)cc1` had a pIC50 of 8.11.
For `CCCCc1nnc(-c2ccccc2)n1Cc1ccc(NC(=O)c2ccccc2C(=O)O)cc1`, the negative-log IC50 (pIC50) was 6.03.
Next, `CCCCc1nnc(SCC(=O)OC)n1Cc1ccc(NC(=O)c2ccccc2C(=O)O)cc1`: 6.48; `CCCCc1nnc(OCc2ccccc2)n1Cc1ccc(-c2ccccc2-c2nn[nH]n2)cc1`: 6.43; `CCCCc1nnc(NCc2ccc(OC)cc2)n1Cc1ccc(-c2ccccc2-c2nnn[nH]2)cc1`: 6.11.
In turn, `CCCCc1nnc(SCc2ccccc2Cl)n1Cc1ccc(NC(=O)c2ccccc2C(=O)O)cc1` had a negative logarithm of the IC50 (pIC50) of 7.52.
Take `CCCCc1nnc([S+]([O-])Cc2ccc(OC)cc2)n1Cc1ccc(NC(=O)c2ccccc2C(=O)O)cc1` (configuration not stated): the pIC50 was 8.13.
As to `CCCCc1nnc(SCc2ccc(OC)cc2)n1Cc1ccc(-c2ccccc2-c2nnn[nH]2)cc1`, the pIC50 was 7.51.
In the case of `CCCCc1nnc(SCCO)n1Cc1ccc(NC(=O)c2ccccc2C(=O)O)cc1`, the negative-log IC50 (pIC50) is 6.32.
Molecule `CCCCc1nnc(SCc2cccc(C)c2)n1Cc1ccc(NC(=O)c2ccccc2C(=O)O)cc1` showed a negative logarithm of the IC50 (pIC50) of 7.49.
On to `CCCCc1nnc(SC(C(=O)OC)c2ccccc2)n1Cc1ccc(NC(=O)c2ccccc2C(=O)O)cc1` (configuration not stated), for which the negative-log IC50 (pIC50) was 8.21.
Next, `CCCCc1nnc(SCC2CCCCC2)n1Cc1ccc(-c2ccccc2-c2nn[nH]n2)cc1`: 7.44.
In the case of `CCCCc1nnc(SCc2ccc(C(=O)OC)cc2)n1Cc1ccc(-c2ccccc2-c2nn[nH]n2)cc1`, the pIC50 is 6.92.
In turn, `CCCCc1nnc(SCC(=O)c2ccccc2)n1Cc1ccc(NC(=O)c2ccccc2C(=O)O)cc1` gave a negative-log IC50 (pIC50) of 6.72.
`CCCCc1nnc(SCc2ccccc2C)n1Cc1ccc(-c2ccccc2-c2nn[nH]n2)cc1` showed a negative-log IC50 (pIC50) of 7.77.
As for `CCCCc1nnc(SCC(=O)NC)n1Cc1ccc(NC(=O)c2ccccc2C(=O)O)cc1`, the pIC50 was 6.14.
Next, `CCCCc1nnc(Sc2ccccc2)n1Cc1ccc(NC(=O)c2ccccc2C(=O)O)cc1`: 7.22; `CCCSc1nnc(CCCc2ccccc2)n1Cc1ccc(NC(=O)c2ccccc2C(=O)O)cc1`: 6.49.
Consider `CCSc1nnc(Cc2ccccc2)n1Cc1ccc(NC(=O)c2ccccc2C(=O)O)cc1`, for which the pIC50 was 6.00.
The molecule `CCCCc1nnc(SCc2ccccc2CO)n1Cc1ccc(-c2ccccc2-c2nn[nH]n2)cc1` gave a pIC50 of 7.44.
Next, `CCCSc1nnc(-c2ccccc2)n1Cc1ccc(NC(=O)c2ccccc2C(=O)O)cc1`: 5.80.
Molecule `CCCCc1nnc(SCc2ccc(Cl)cc2)n1Cc1ccc(NC(=O)c2ccccc2C(=O)O)cc1` had a pIC50 of 8.17.
In turn, `CCCCCc1nnc(SCc2ccc(Cl)cc2)n1Cc1ccc(-c2ccccc2-c2nn[nH]n2)cc1` showed a pIC50 of 7.03.
Turning to `CCCCc1nnc(SCc2ccc3ccccc3c2)n1Cc1ccc(NC(=O)c2ccccc2C(=O)O)cc1`, the pIC50 was 7.31.

These data come from ChEMBL document CHEMBL1127039, “Nonpeptide angiotensin II antagonists derived from 4H-1,2,4-triazoles and 3H-imidazo[1,2-b][1,2,4]triazoles” (J Med Chem, 1993).
